Hits are enriched below; roughly 2% of the tested compounds scored in any of these assays.
HCV core dimer – blocks dimerization of HCV core protein | TR-FRET GST/Flag-core106 dimerization, 1536-well | AID 1899 | hit rate 0.33% among 300,000 | inhibition, % at 5 µM;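 active = inhibition above the mean of all tested compounds plus 3 SD, set per screening campaign, cut at about 45% in these data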
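System: GST/Flag-tagged HCV core106 proteins. Incubation: compound-protein-antibody incubation 4 h at 22.5 °C. Technique: HTRF with 340 nm excitation, 617/671 nm emission. Medium: KF-containing HEPES buffer, pH 7.45, DTT, CHAPS, BSA. Read-out: inhibition (%) from 671 over 617 nm ratio. Also added: Eu(K)-anti-GST 90 ng/mL plus XL665-anti-Flag 1 µg/mL.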
eIF4H FP inh – inhibitors of RNA binding by human eIF4H | eIF4H fluorescence polarization binding assay | inhibition, % at 35 µM | hit rate 0.94% among 290,000 | AID 2012;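 note: calls also rest on retests at 20 µM and on dose response follow-up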
PABP polyA inh – blocks human PABP binding to poly(A) RNA; P11940; fluorescence polarization; inhibition, % at 35 µM; hit rate 1% among 290,000; AID 2014;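 note: calls also rest on retests at 20 µM and on dose response follow-up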
Target sequence (P11940 whole entry, looked up): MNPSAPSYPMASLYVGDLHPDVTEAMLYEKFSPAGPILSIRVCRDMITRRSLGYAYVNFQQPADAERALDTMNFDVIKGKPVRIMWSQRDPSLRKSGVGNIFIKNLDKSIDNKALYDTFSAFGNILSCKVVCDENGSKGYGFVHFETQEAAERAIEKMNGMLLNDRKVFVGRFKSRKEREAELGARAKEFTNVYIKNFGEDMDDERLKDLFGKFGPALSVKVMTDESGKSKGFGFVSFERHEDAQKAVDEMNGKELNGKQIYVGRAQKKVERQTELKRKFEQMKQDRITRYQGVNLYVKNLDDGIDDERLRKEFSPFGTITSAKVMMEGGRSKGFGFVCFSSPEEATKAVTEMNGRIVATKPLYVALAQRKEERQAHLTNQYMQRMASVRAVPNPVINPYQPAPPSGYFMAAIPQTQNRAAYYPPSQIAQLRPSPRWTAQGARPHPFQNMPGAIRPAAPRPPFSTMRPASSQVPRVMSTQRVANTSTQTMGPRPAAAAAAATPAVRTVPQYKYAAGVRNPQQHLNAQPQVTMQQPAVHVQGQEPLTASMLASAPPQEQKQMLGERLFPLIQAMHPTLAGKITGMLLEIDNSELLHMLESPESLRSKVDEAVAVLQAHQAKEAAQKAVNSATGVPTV
NS3 helicase inh – inhibitors of Hepatitis C virus NS3 helicase; NS3 helicase DNA unwinding, Cy5 molecular beacon fluorescence; inhibition, % at 10.9 µM; hit rate 0.56% among 290,000;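 active = inhibition above the mean of all tested compounds plus 3 SD, set per campaign, cut at about 35% in these data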;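 note: 0% = DMSO wells and 100% = thioflavine S control wells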
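Measured by: Cy5 fluorescence, 0 and 60 min reads / Assay system: NS3 helicase fragment of HCV / Control set: low DMSO, high thioflavine S at 110 µM / Times: 1 h reaction at 25 °C, ATP-initiated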
MLLE-PAM2 inh – inhibitors of microRNA-mediated deadenylation, human PABP1 MLLE binding | GST-MLLE / FITC-PAM2 fluorescence polarization | hit rate 0.36% among 360,000 | inhibition, % at 20 µM | P11940; in the data active = inhibition above about 35%, passing the limit was not always enough;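 note: plate controls were DMSO wells with GST-MLLE for no effect and wells lacking GST-MLLE protein for full effect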
FID counter – fluorescent intercalator displacement, NS3 helicase counter-screen. DNA fluorescent intercalator displacement, fluorescence. AID 1845. hit rate 0.17% among 290,000. inhibition, % at 7.9 µM; in the data active = inhibition above about 37%;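 note: 0% = vehicle and 100% = reference compound; higher means more ethidium bromide displaced from hairpin DNA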
Active calls of the source: *; ! = a repeat was not active. Unless noted, the rule behind the calls is not given here.

For CCOc1ccc(N(CC(=O)Nc2cc(Cl)ccc2C)S(C)(=O)=O)cc1 the results were HCV core dimer -1.4, eIF4H FP inh 1.0, PABP polyA inh 9.9, NS3 helicase inh -6.2, MLLE-PAM2 inh 8.9 and FID counter -18.2.
`O=C(O)c1cc(-c2ccco2)nc2ccccc12` gave HCV core dimer -3.7, eIF4H FP inh 82.2*, PABP polyA inh 60.3*, NS3 helicase inh 20.2, MLLE-PAM2 inh 53.5* and FID counter -3.4.
For Cc1ccc(NC(=O)c2cccc(S(=O)(=O)N3CCN(c4ccccc4)CC3)c2)nc1 the results were HCV core dimer 4.5 and MLLE-PAM2 inh 18.0.
`CCNc1nc(SCC(N)=O)nc2sc3c(c12)CCN(C)C3` gave eIF4H FP inh 97.5, PABP polyA inh 41.8*, NS3 helicase inh 25.3, MLLE-PAM2 inh 37.1 and FID counter 1.0.
`COC1=C/C(=C/c2c(N)n3cc(C)sc3nc2=O)C=CC1=O` gave HCV core dimer -26.8, eIF4H FP inh 60.2*, PABP polyA inh 3.4, NS3 helicase inh -2.2, MLLE-PAM2 inh -147.7 and FID counter -6.9.
Screening COc1ccccc1NCCC(=O)OCC(=O)Nc1cc([N+](=O)[O-])ccc1F returned MLLE-PAM2 inh -6.0.
Screening COc1ccccc1Nc1nc(NCCO)c2ccccc2n1 returned eIF4H FP inh -0.7, PABP polyA inh 6.2, NS3 helicase inh -0.9 and FID counter 3.5.
`CNC(=S)N/N=C/c1ccc(-c2ccc(C(=O)O)cc2)o1` gave HCV core dimer -11.6, eIF4H FP inh 53.5*, PABP polyA inh 20.6*, NS3 helicase inh -9.8, MLLE-PAM2 inh 9.2 and FID counter -12.0.
CCCCOP(=O)(OCCCC)C(Nc1ccccc1)c1ccc2c(c1)OCO2 (stereo unspecified) was read as HCV core dimer 1.1, eIF4H FP inh active, PABP polyA inh 80.4*, NS3 helicase inh -8.0, MLLE-PAM2 inh 4.2 and FID counter -29.1.
`COC(=O)C1=C(C)N(c2ccc(OC)cc2)C(=O)/C1=C\c1cccs1` gave HCV core dimer -8.8, eIF4H FP inh active, PABP polyA inh 70.7*, NS3 helicase inh -2.1, MLLE-PAM2 inh -8.8 and FID counter 3.7.
CCN(CC)C1=N/C(=C\c2ccco2)C(=O)N1c1ccccc1 was read as HCV core dimer 3.5, eIF4H FP inh 42.7, PABP polyA inh 15.2, NS3 helicase inh 17.7, MLLE-PAM2 inh 1.0 and FID counter -13.5.
Screening C/C(CC(=O)N1CCN(C=O)CC1)=N\NC(=O)c1cc2ccccc2cc1O returned HCV core dimer -1.7, eIF4H FP inh 102.1*, PABP polyA inh active, NS3 helicase inh 34.2, MLLE-PAM2 inh 20.3 and FID counter -18.5.
For Cc1cc(/C=C2/C(=O)NN(c3ccccc3)C2=O)c(C)n1-c1cccc(O)c1 the results were HCV core dimer -36.0, eIF4H FP inh 62.2*, PABP polyA inh -4.4, NS3 helicase inh 23.1, MLLE-PAM2 inh -7.4 and FID counter -10.7.
For O=C1NC(=O)C(CC(=O)N(Cc2cccs2)C2(C(=O)NC3CCCCC3)CCCCC2)N1 (stereo unspecified) the results were HCV core dimer -0.1, eIF4H FP inh active, PABP polyA inh 52.4*, NS3 helicase inh -3.1, MLLE-PAM2 inh 7.1 and FID counter -24.9.
Screening CNC(=S)N/N=C/c1ccc(-c2ccc(Cl)c([N+](=O)[O-])c2)o1 returned HCV core dimer -3.0, eIF4H FP inh -4.0, PABP polyA inh -1.4, NS3 helicase inh 10.2, MLLE-PAM2 inh 22.1 and FID counter 20.0.
CC(/C=N/n1c(-c2ccc(Cl)cc2)n[nH]c1=S)=C\c1ccco1 was read as HCV core dimer 40.5, eIF4H FP inh 22.4, PABP polyA inh -0.9, NS3 helicase inh 19.3, MLLE-PAM2 inh -36.9 and FID counter -7.8.
O=C(/C=C/c1ccco1)OCn1nnc2ccccc2c1=O was read as HCV core dimer -0.1, eIF4H FP inh 67.5*, PABP polyA inh 4.6*, NS3 helicase inh 0.8, MLLE-PAM2 inh 5.3 and FID counter 1.8.
O=C(Nc1nc(-c2ccccc2)cs1)C1CCCN(S(=O)(=O)c2ccccc2)C1 (stereo unspecified) was read as HCV core dimer 15.4, eIF4H FP inh -7.7, PABP polyA inh -6.6, NS3 helicase inh -18.9, MLLE-PAM2 inh -10.3 and FID counter -15.8.
`Cc1cccc(NC2SC(=O)NC2=O)c1` (stereo unspecified) gave HCV core dimer 2.4, eIF4H FP inh 5.9, PABP polyA inh -11.9, NS3 helicase inh 4.9, MLLE-PAM2 inh 52.5* and FID counter -1.9.
`CCC(C)n1c(=N)c(C#N)cc2c(=O)n3cc(C)ccc3nc21` (stereo unspecified) gave HCV core dimer 2.6, eIF4H FP inh 57.7*, PABP polyA inh 27.6*, NS3 helicase inh 2.3, MLLE-PAM2 inh -4.7 and FID counter 1.9.
Screening O=C(O)c1cccc(NC(=S)N/N=C/c2cccc(O)c2)c1 returned HCV core dimer -0.6, eIF4H FP inh 24.6, PABP polyA inh 3.3, NS3 helicase inh 1.3, MLLE-PAM2 inh 24.6 and FID counter 1.5.
CN1CCN(NC(=O)CN2C(=O)S/C(=C\c3c(Cl)cccc3Cl)C2=O)CC1 was read as HCV core dimer -1.6, eIF4H FP inh 7.8, PABP polyA inh -5.3, NS3 helicase inh 30.2, MLLE-PAM2 inh 41.0* and FID counter -27.0.
For COc1ccc(C2C(C#N)=C3NC(=O)c4c(sc5c4CCCCC5)N3C3=C2C(=O)CC(C)(C)C3)cc1 (stereo unspecified) the results were HCV core dimer 46.0*, eIF4H FP inh 12.1, PABP polyA inh 21.8, NS3 helicase inh 24.2, MLLE-PAM2 inh -38.0 and FID counter -21.6.
Screening Cn1c(=O)c2cc(NC(=O)CCc3cccnc3)ccc2n1Cc1cccc(C(F)(F)F)c1 returned MLLE-PAM2 inh -11.7.
O=C(Cn1nnc(-c2cc(C(F)(F)F)cc(C(F)(F)F)c2)n1)NNC(=S)Nc1ccc(Cl)cc1 was read as HCV core dimer 3.6, eIF4H FP inh 14.0, PABP polyA inh 2.3, NS3 helicase inh 17.3, MLLE-PAM2 inh 41.2* and FID counter -14.6.
Screening COc1ccc(OC)c(N=c2oc3c(OC)cccc3cc2C(=O)NCc2ccco2)c1 returned HCV core dimer 6.4, eIF4H FP inh 118.2*, PABP polyA inh 113.7 and MLLE-PAM2 inh 14.8.
Screening Cc1cc(Cl)ccc1-c1nc(NC(C)C)nc2ccsc12 returned MLLE-PAM2 inh -0.5.
Screening O=C1c2ccccc2NC(c2ccc(Br)s2)N1O (stereo unspecified) returned HCV core dimer 17.4.
Screening CC1CC=C2C(C#N)=C(N)C(C#N)(C#N)C(c3cccs3)C2C1 (stereo unspecified) returned HCV core dimer 5.6, eIF4H FP inh 122.8*, PABP polyA inh 123.8*, NS3 helicase inh 4.2, MLLE-PAM2 inh 79.8 and FID counter -11.6.
Cc1cccc2c1N(CCCOc1ccccc1)C(=O)C2=O was read as HCV core dimer 12.7, eIF4H FP inh -7.3, PABP polyA inh -3.1, NS3 helicase inh -4.5, MLLE-PAM2 inh 5.2 and FID counter -7.1.
`c1ccc(OC2CCCCC2N2CCOCC2)cc1` (stereo unspecified) gave MLLE-PAM2 inh -2.1.

Source: PubChem
